Published values gathered from unrelated publications.
Lines come from different studies, so protocols differ. pIC50, pKd: −log10 of the molar value.
KIT: Mast/stem cell growth factor receptor Kit (KIT, Homo sapiens, UniProt P10721)

SMILES	target	read-out	action	technique	measurement	value
CCN1CCN(Cc2ccc(C(=O)Nc3ccc(C)c(Oc4ccc5c(c4)CC(=O)N5)c3)cc2C(F)(F)F)CC1	KIT	enzyme activity	inhibitor		pIC50	< 5.00
COc1ccc2c(Oc3ccc4c(C(=O)Nc5ccccc5N)cccc4c3)ccnc2c1	KIT	enzyme activity	inhibitor		pIC50	8.40
CN(C)c1ccc(C=C2C(=O)Nc3ccccc32)cc1	KIT	enzyme activity	inhibitor	radiometric	pIC50	7.08
C=CC(=O)Nc1cccc(CN2C(=O)N(c3c(Cl)c(OC)cc(OC)c3Cl)Cc3cnc(NCCCCN(CC)CC)nc32)c1	KIT	binding		competition with immobilised ligand	pKd	6.38
Cc1ccc(NC(=O)c2ccc(CN3CCS(=N)(=O)CC3)cc2)cc1Nc1nccc(-c2cccnc2)n1	KIT	binding		competition with immobilised ligand	pKd	7.96
CNC(=O)c1cc2c(Oc3ccc(NC(=O)C4(C(=O)Nc5ccc(F)cc5)CC4)cc3)ccnc2cc1OC	Mast/stem cell growth factor receptor Kit (KIT, Homo sapiens, UniProt P10721, V560G)	enzyme activity	inhibitor	radiometric	pIC50	7.82
Cc1cnc(-c2ccc(-c3ccc(NC(=O)Nc4c(F)cc(F)cc4F)cc3F)c3c2C(=O)NC3)[nH]1	KIT	enzyme activity	inhibitor		pIC50	7.53
CN1CCN(c2ccc(Nc3ncc4cc(C#N)c(=O)n(C5CCCC5)c4n3)cc2)CC1	KIT	enzyme activity	inhibitor		pIC50	7.38
